Env fusion inh – inhibitors of HIV-1 Env-driven cell-cell fusion, primary screen, HeLa-JRFL effector, CEM21 target cells, luciferase; 360,000 tested, 1.1% active; inhibition, % at 12.3 µM;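 active = mean replicate inhibition score of at least 50 and every replicate individually at or above 50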;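 note: 0% = plate neutral controls and 100% = maraviroc near 300 nM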
Rtt109 HAT inh – inhibitors of C. albicans Rtt109/Vps75 HAT, primary screen, biochemical, ThioGlo CoA-SH fluorescence, plate reader. purified Rtt109/Vps75, 4 h. 330,000 tested, 0.16% active. inhibition, % at 34.9 µM;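 active = inhibition of at least 50% in every replicate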
Target sequence (Q5AAJ8 whole entry, looked up): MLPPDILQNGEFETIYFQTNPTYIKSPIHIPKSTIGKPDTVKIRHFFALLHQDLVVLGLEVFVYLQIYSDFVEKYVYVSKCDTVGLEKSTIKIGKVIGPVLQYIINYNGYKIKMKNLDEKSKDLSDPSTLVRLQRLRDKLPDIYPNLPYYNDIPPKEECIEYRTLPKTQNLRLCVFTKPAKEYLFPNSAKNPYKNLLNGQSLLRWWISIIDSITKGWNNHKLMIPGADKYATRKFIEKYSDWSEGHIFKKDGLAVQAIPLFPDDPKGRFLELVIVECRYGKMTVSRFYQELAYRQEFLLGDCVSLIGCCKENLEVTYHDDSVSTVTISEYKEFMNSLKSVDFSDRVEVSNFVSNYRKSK
Cneo AK release – Cryptococcus neoformans cell lysis inducers, primary screen, AK release luminescence, single concentration | lysis activity, % at 15 µM | 360,000 tested, 0.2% active | AID 651654, 2012 | C. neoformans lysis, adenylate kinase release luminescence, 4 h; normalised: neutral wells 0, clomiphene wells 100;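 active = mean lysis activity across replicates of at least 80%, whatever share of replicates individually reach that level; inactive = mean lysis activity below 80%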
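Assay system: log-phase C. neoformans yeast / Quantity: yeast cell density of 5 × 10^6 cells/mL / Medium: fresh YPD growth medium / Compound: single dose / Timing: static 4 h at 37 °C with compound, 1 h detection / Measured by: adenylate kinase release luminescence / Read-out: lysis from increased AK signal / Benchmarks: Clomiphene as positive lysis control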
INS-1E GSIS act – GLuc luminescence reporter in INS-1E cells, primary screen for activators of glucose-dependent secretion of insulin | INS-1E GLuc reporter insulin secretion, 2-3 h | activation, % at 16.6 µM | 370,000 tested, 0.61% active;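 active = lowest replicate activation of at least 40%, so every replicate reaches that level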;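 note: 0% = median of neutral control wells and 100% = median of IBMX positive control wells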
dFosB act – activators of delta FosB homodimer, primary screen, biochemical, fluorescence polarization, TAMRA-CDK5 oligo, single point | purified delta FosB; percent of positive-control signal above neutral wells | activation, % at 25 µM | 340,000 tested, 0.99% active;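 active = mean activation above about 17%, with every replicate also reaching it, limit read from the data, passing the limit was not always enough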
Target sequence (P13346 whole entry, looked up): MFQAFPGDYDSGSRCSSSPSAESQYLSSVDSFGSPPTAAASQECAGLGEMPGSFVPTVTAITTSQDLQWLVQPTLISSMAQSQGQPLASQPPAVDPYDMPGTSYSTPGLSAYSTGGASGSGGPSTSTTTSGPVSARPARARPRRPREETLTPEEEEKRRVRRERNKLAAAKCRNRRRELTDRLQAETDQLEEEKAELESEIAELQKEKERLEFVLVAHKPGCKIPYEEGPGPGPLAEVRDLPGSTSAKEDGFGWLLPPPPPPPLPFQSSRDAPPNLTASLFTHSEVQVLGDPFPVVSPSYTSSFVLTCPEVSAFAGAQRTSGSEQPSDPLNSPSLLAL
miR122 inh – miR-122 Renilla sensor signal increase in Huh7, primary screen, miR-122 inhibitor project, cell-based, single point, plate reader. Huh7 miR-122 Renilla luciferase sensor, 48 h; neutral wells = 0, positive control = 100. activation (reporter increase), % at 12.5 µM. 340,000 tested, 0.3% active. AID 602342, 2012;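 active = mean replicate activation score at least 90 and every replicate individually at or above 90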;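 note: higher luciferase means less miR-122 activity so hits act as miR-122 inhibitors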
* marks the source's active call; other numbers are inactive results; . = not tested or not shown; [ ] = another dose, or the depositor's remark. Hits are enriched below; roughly 2.4% of the tested compounds scored in any of these assays.

SMILES | Env fusion inh | Rtt109 HAT inh | Cneo AK release | INS-1E GSIS act | dFosB act | miR122 inh
CN(C)CC(=O)N[C@@H]1CC[C@@H](CCNC(=O)C2CC2)O[C@@H]1CO | . | . | . | 15 | . | .
C[C@H](CO)N1C[C@H](C)[C@@H](CN(C)CC2CCCCC2)Oc2c(NC(=O)Cc3cn(C)c4ccccc34)cccc2C1=O | . | . | . | 8 | . | .
CCC(C)N(CCNC(=O)c1ccc2c(c1)NC(=O)c1ccccc1S2)C1CCCCC1 (stereo not given) | 79* | 13 | 0 | -43 | -11 | -9
O=C(Cc1ccccc1)Nc1ccc(N2CCCC2)cc1 | . | 24 | 0 | . | 68* | -10
COc1cccc(C(=O)Nc2ccc3c(c2)C(=O)N(C)C[C@H](OC)[C@H](C)CN(C(C)=O)[C@@H](C)CO3)c1 | 1[16.7 µM] | . | -2 | 2 | . | .
CCNC(=O)Nc1ccc2c(c1)C(=O)N(C)[C@H]1CC[C@@H](CC(=O)N[C@H](C)c3ccccc3)O[C@H]1CO2 | -1[16.7 µM] | . | -11 | -1 | . | .
CCC(=O)N(C)C[C@H]1Oc2cc(C#CC(C)(C)O)ccc2S(=O)(=O)N([C@@H](C)CO)C[C@H]1C | -14[16.7 µM] | . | -2 | 3 | . | 4[16.7 µM]
CCC(=O)N1CC2(C1)CN(C(=O)CN1CCOCC1)[C@H](CO)c1c2c2ccc(OC)cc2n1C | . | . | . | 13 | . | .
Cc1cc2c(=O)n(Cc3ccco3)c(SCC(=O)c3ccc(Cl)s3)nc2s1 | 76* | 8 | 5 | -23 | -13 | 0
O=C(c1ccc2ccccc2n1)N1CCN(S(=O)(=O)c2ccc(Cl)cc2)CC1 | 56* | 1 | -3 | . | -2 | -9
O=C(NCC[C@@H]1CC[C@H](NC(=O)c2ccc3c(c2)OCO3)[C@H](CO)O1)Nc1cc(F)ccc1F | 3[16.7 µM] | . | 5 | -14 | . | 12[16.7 µM]
O=C(COC(=O)c1ccc[nH]c1=O)Nc1ccc(N2CCCCC2)cc1 | 62* | 4 | -2 | 5 | -1 | 3
CN(C)Cc1ccccc1CNC(=O)c1cccc(S(=O)(=O)Nc2ccc3c(c2)OCO3)c1 | -11 | . | 3 | -19 | . | 117*
N#Cc1sc2nc(-c3ccccc3)cc(-c3ccco3)c2c1N | -71 | -5 | -3 | . | -19 | 8
O=C(NCCNC1CCCCC1)c1ccco1 | 1 | 1 | 7 | 13 | 2 | -3
C[C@H]1CCCCO[C@@H](CN(C)Cc2ccc(C(F)(F)F)cc2)[C@@H](C)CN([C@@H](C)CO)C(=O)c2cc(NC(=O)c3ccccc3)ccc2O1 | 69*[16.7 µM] | . | -2 | -18 | . | -14[16.7 µM]
CCN(N=O)[C@@H](Cc1ccccc1)CN(N=O)[C@@H](Cc1ccccc1)CN(C)N=O | 36 | -7 | 2 | -30 | -7 | 2
COc1ccccc1-c1cnc2c(c1)C(=O)N([C@H](C)CO)C[C@@H](C)[C@H](CN(C)Cc1ccc(C(=O)O)cc1)O2 | -16[16.7 µM] | . | 4 | 5 | . | -2[16.7 µM]
COc1cccc(CNC(=O)CCn2c(=O)oc3ccccc32)c1 | -83 | -11 | 0 | . | 4 | 0
Cc1ccc(Nc2nc(N)c([N+](=O)[O-])c(NCCO)n2)cc1 | -4 | . | -1 | 7 | . | -2
CC(Oc1ccc2ccc(=O)oc2c1)C(=O)NCCN1CCOCC1 (stereo not given) | 65* | -2 | 0 | 14 | -2 | 0
O=C(/C=C/c1ccccc1)Nc1ccc2c(c1)C(=O)NC2=O | -13 | 5 | -1 | -2 | 7 | 4
COc1ccc(CC(=O)Oc2ccc(C)cc2Br)cc1OC | 61* | 4 | -2 | 42 | -4 | -6
COc1c(S(=O)(=O)NCCCn2ccnc2)ccc(Cl)c1Cl | 6 | 0 | 0 | 9 | -8 | 125*
CC1=CC(C)(C)N2C(=O)C3(SCC(=O)N3c3ccc(F)cc3)c3cc(C)cc1c32 (stereo not given) | 72* | -11 | -1 | -34 | -6 | -2
SMILES | Env fusion inh | Rtt109 HAT inh | Cneo AK release | INS-1E GSIS act | dFosB act | miR122 inh
COc1ccc(CNCCC(c2ccc(OC(C)C)cc2)C(C)C)cc1OC (stereo not given) | 77* | 1 | 3 | -20 | 1 | 1
Cc1ccc(-c2cc(Cc3cccs3)c(=O)[nH]n2)cc1 | -1 | -4 | 0 | 27 | -8 | -2
C=C(C)CN(CC)C(=O)COc1ccc(S(=O)(=O)Nc2ccc(OC)cc2)cc1 | -10 | -7 | 2 | . | -9 | 186*
CCOC(=O)c1oc2ccccc2c1NC(=O)c1ccco1 | 12 | -14 | 4 | 49* | -21 | -4
c1ccc(Cc2nnc(-c3ccccc3)o2)cc1 | -74 | -1 | -2 | 29 | 3 | -6
COc1ccccc1CNC(=O)C[C@H]1C[C@@H]2c3cc(NC(=O)c4cccnc4)ccc3O[C@@H]2[C@H](CO)O1 | -22[16.7 µM] | . | 0 | 16 | . | 6[16.7 µM]
CCCCCCc1cc2cc(-c3nnc(-c4ccccc4OC)o3)c(=O)oc2cc1O | 88* | -6 | 2 | . | -7 | 24
COc1ccc(C[C@H]2CCn3nncc3COCCCNC2=O)cc1 | . | . | . | -5 | . | .
C[C@@H]1CN(C)C(=O)c2cccc(N)c2O[C@H]1CN(C)C(=O)OC(C)(C)C | . | . | . | -10 | . | .
Cc1ccc(N(CC(=O)NCc2cccs2)S(=O)(=O)c2cccs2)cc1 | . | -4 | -2 | . | -1 | 182*
CCN(CC)S(=O)(=O)c1cc(NC(=O)C(=O)c2c(-c3ccccc3)cc3ccccn23)ccc1C | 77* | 0 | 0 | . | -1 | 21
CCOC(=O)Cn1c(COc2ccccc2OC)[n+](C)c2ccccc21 | -11 | . | 3 | . | . | -4
CC(=O)N1CC(=O)N2[C@H](CO)[C@@H](c3ccc(-c4ccc(C#N)cc4)cc3)[C@@H]2C1 | . | . | . | 4 | . | .
C[C@@H]1CN([C@H](C)CO)S(=O)(=O)c2ccc(C#Cc3ccncc3)cc2O[C@H]1CN(C)C(=O)C1CCOCC1 | 10[16.7 µM] | . | 0 | 8 | . | -14[16.7 µM]
COc1ccccc1NC(=O)CSc1nnc(Cc2ccccc2)o1 | . | -5 | -2 | . | -5 | -4
